The values below come from ChEMBL document CHEMBL6134766, “Design, synthesis, and evaluation of benzhydrylpiperazine-based novel dual COX-2/5-LOX inhibitors with anti-inflammatory and anti-cancer activity” (RSC Med Chem, 2025).

Data set [1] in a line: Acute toxicity in female Wistar rat assessed as drug tolerance up to 500 mg/kg, po measured for 14 days. The class given is organism-based. The following applies: in vivo, 336 h, time 14 day. The method in brief: (§1)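 Followed OECD 423 guideline in healthy female Wistar rats weighing 200–250 g. Animals were housed at 25 ± 2 °C and 45–60% RH on a 12 h light/dark cycle, with free access to water and food.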

Data set [2] relates to Drosophila. The data set is described as follows: Toxicity in wild-type Drosophila assessed as eclosion rate at 50 uM, po via food to female and male flies and measured in F1 generation flies after 15 days. Type of data set: organism-based. The following applies: in vivo, 360 h, time 15 day. The method in brief: (§2)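 Ten virgin female and male Oregon R+ flies crossed on food containing compound (1, 10, 50, 100 or 200 μM), held at 24 ± 1 °C; F1 generation followed 15 days; percent eclosion versus untreated controls; Dunnett's multiple comparisons.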

Data set [3] deals with Gastric mucosa. The data set is described as follows: Antioxidant activity in gastric mucosal tissue in Wistar rat assessed as increase in GSH level at 20 mg/kg, po. Type of data set: functional, organism-based. The gist of the method: (§3)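 Fasted rats (n = 6/group) gavaged once daily for 3 days in 0.3% Na CMC and sacrificed 6 h after the final dose. Randomly chosen stomachs homogenized in cold PBS pH 7.4 and centrifuged at 1000 rpm for 10 min at 4 °C. Supernatant protein measured by Bradford assay; GSH and nitrate then measured by reported methods.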

Data set [4] concerns Drosophila. Kind of data set: Anti-cancer activity in Drosophila harboring UAS-Ras V12 mutant assessed as improvement in larval development to pupal transition at 10 to 50 uM, po. The class given is functional, organism-based. The following applies: dose 10-50 µM. The gist of the method: (§4)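 UAS-RasV12 glial glioblastoma model (repo-GAL4/UAS-RasV12) in Drosophila, with Oregon R+ wild-type flies as control. Flies reared at 24 ± 1 °C on standard corn food containing compound at 10 or 50 μM. Percent of animals at each developmental stage (third instar larva, pupa) scored. Significance by Tukey's multiple comparisons test.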

Data set [5] deals with Rattus norvegicus. The data set is described as follows: Anti-inflammatory activity in carrageenan-induced paw edema Wistar rat model assessed as swelling thickness of paw at 10 mg/kg, po measured immediately by digital vernier caliper (reference value: 3.48 +/- 0.21 millimeter). Type of data set: functional.
Data set [6] concerns Rattus norvegicus. The data set is described as follows: Anti-inflammatory activity in arachidonic acid-induced paw edema Wistar rat model assessed as swelling thickness of paw at 10 mg/kg, po measured after 1 hr by digital vernier caliper (reference value: 6.51 +/- 0.37 millimeter). The class given is functional.
Data set [7] is described as follows: Toxicity in fasting Wistar rat assessed as ulcer score at 10 mg/kg, po via gavage treated for 3 days consecutively by H and E staining based analysis (reference value: 0). Type of data set: organism-based. The following applies: in vivo, 72 h, time 3 day. The gist of the method: (§5)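 Fasted rats, n = 6/group, gavaged once daily for 3 days in 0.3% Na CMC (vehicle control 0.3% CMC); killed under anaesthesia 6 h after day-3 dose; stomachs saline-washed, mucosa examined with hand lens; ulcer score, index and % ulceration by reported scoring; some stomachs formalin-fixed, H&E stained.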

Data set [8] relates to Rattus norvegicus. The data set is described as follows: Anti-inflammatory activity in carrageenan-induced paw edema Wistar rat model assessed as swelling thickness of paw at 5 mg/kg, po measured after 1 hr by digital vernier caliper (reference value: 8.47 +/- 0.25 millimeter). Type of data set: functional. Background: In the carrageenan paw model, swelling and tenderness develop within hours.

Data set [9] in a line: Acute toxicity in female Wistar rat assessed as detrimental effects up to 500 mg/kg, po measured for 14 days. The class given is organism-based. The following applies: in vivo, 336 h, time 14 day. The gist of the method: as §1
Data set [10] concerns Drosophila. Kind of data set: Anti-cancer activity in Drosophila harboring UAS-Ras V12 mutant assessed as improvement in pupal development at 10 uM, po. The class given is functional, organism-based. The method in brief:
as §4

For the next data set, the system named is A549. The data set is described as follows: Cytotoxicity against human A549 cells assessed as growth inhibition incubated for 48 hrs by SRB assay. To be noted: A549, 48 h. (In general: In SRB staining, fixed cells bind dye roughly in proportion to their protein.)
A short description of data set [11]: Toxicity in wild-type Drosophila assessed as lethal dose administered orally via food to female and male flies and measured in F1 generation flies after 15 days. Type of data set: organism-based. The following applies: both, in vivo, route po, time 15 day, read-out: LD50. The method in brief: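 Wild-type Oregon R+ flies (10 virgin females and males) were crossed on standard food containing 1, 10, 50, 100 or 200 μM compound and kept at 24 ± 1 °C. The F1 generation was followed for 15 days, scoring percent adult eclosion against an untreated control. LD50 was derived from the eclosion data, with Dunnett's test.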

Data set [12] in a line: Half life in male Wistar rat at 10 mg/kg, po measured up to 24 hrs by HPLC analysis. The class given is ADME, organism-based. The following applies: in vivo. The gist of the method: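 Overnight-fasted male Wistar rats, 200–250 g, single 10 mg kg−1 p.o. in 0.3% sodium CMC; blood at 0, 0.5, 1, 2, 4, 8, 16, 24 h into heparin tubes; plasma MeOH-extracted, HPLC (MeOH:H2O 85:15, 254 nm) against calibration curve; extravascular non-compartmental analysis; mean ± SD (n = 3).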

Data set [13] has as its system Rattus norvegicus. Kind of data set: Anti-inflammatory activity in carrageenan-induced paw edema Wistar rat model assessed as swelling thickness of paw at 10 mg/kg, po measured after 1 hr by digital vernier caliper (reference value: 8.47 +/- 0.25 millimeter). The class given is functional.
The nature of data set [14]: Toxicity in Wistar rat assessed as change in serum urea level at 20 mg/kg, po. The class given is organism-based. To be noted: in vivo. The gist of the method:
(§6)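 Rats dosed orally in 0.3% Na CMC; retro-orbital blood clotted at room temperature, serum separated at 2000 rpm, 20 min, 4 °C; ALT, AST, creatinine and urea by commercial kits; n = 6 per group, mean ± SD; Tukey test after repeated-measures one-way ANOVA.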

The subject of data set [15] is Rattus norvegicus. The data set is described as follows: Anti-inflammatory activity in carrageenan-induced paw edema Wistar rat model assessed as swelling thickness of paw at 10 mg/kg, po measured after 6 hrs by digital vernier caliper (reference value: 8.33 +/- 0.42 millimeter). The class given is functional.
Data set [16] has as its system Rattus norvegicus. The data set is described as follows: Anti-inflammatory activity in carrageenan-induced paw edema Wistar rat model assessed as swelling thickness of paw at 5 mg/kg, po measured after 4 hrs by digital vernier caliper (reference value: 8.36 +/- 0.78 millimeter). Type of data set: functional.
Data set [17] deals with Drosophila. Kind of data set: Anti-cancer activity in Drosophila harboring UAS-Ras V12 mutant assessed as improvement in early pupal survivability at 10 to 50 uM, po. To be noted: dose 10-50 µM. Type of data set: functional, organism-based. The method in brief:
as §4

The test system of data set [18] is Drosophila. The data set is described as follows: Toxicity in wild-type Drosophila assessed as reduction in eclosion rate at 200 uM, po via food to female and male flies and measured in F1 generation flies after 15 days. On the set-up: scale not given: the % may be the effect or the level left. The class given is organism-based. To be noted: in vivo, 360 h, time 15 day. The method in brief: as §2

Data set [19] can be described thus: Toxicity in Wistar rat assessed as change in serum creatinine level at 20 mg/kg, po. The class given is organism-based. To be noted: in vivo. The method in brief: as §6
Data set [20] in a line: Toxicity in fasting Wistar rat assessed as ulcer score at 20 mg/kg, po via gavage treated for 3 days consecutively by H and E staining based analysis (reference value: 0). To be noted: in vivo, 72 h, time 3 day. Type of data set: organism-based. The method in brief: as §5
For data set [21], the system named is Rattus norvegicus. Kind of data set: Anti-inflammatory activity in carrageenan-induced paw edema Wistar rat model assessed as inhibition of PGE2 level administered orally measured for 6 hrs by ELISA. The class given is functional, organism-based. The following applies: dose 5-20 mg/kg, route po. The gist of the method: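 Paw tissue taken from carrageenan-edema rats dosed orally at 5, 10 or 20 mg kg−1. Tissue rinsed in PBS pH 7.4, minced, homogenized, filtered and centrifuged at 2000 rpm for 20 min at 4 °C. Supernatant assayed by ELISA for PGE2, IL-6, TNF-α and IL-10. Data as mean ± SD.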

For data set [22], the system named is Gastric mucosa. The data set is described as follows: Antioxidant activity in gastric mucosal tissue in Wistar rat assessed as decrease in nitrite level at 20 mg/kg, po. The class given is functional, organism-based. The method in brief: as §3
For data set [23], the system named is Drosophila. The data set is described as follows: Anti-cancer activity in Drosophila harboring UAS-Ras V12 mutant assessed as increase in early pupal developmental differentiation at 10 to 50 uM, po. Type of data set: functional, organism-based. To be noted: dose 10-50 µM. The gist of the method: as §4

Calls of active or inactive are those of the source.

Broadly, the GI50 is the concentration that inhibits growth by half. Broadly, the half-life is the time needed for the level to fall by half in the phase considered.

With `Clc1ccc(-c2nnc(CN3CCN(C(c4ccccc4)c4ccc(Cl)cc4)CC3)o2)cc1` (centres undefined), the Activity result in data set [1] is given as “Non-toxic”; in the data set with Drosophila [2], more than 70%; with Rattus norvegicus [5], 3.21 mm; in the data set on Rattus norvegicus [6], 2.01 mm; in [7], 0.02; in the data set with Rattus norvegicus [8], 6.18 mm. Also, the Activity entry in [9] is “Non-toxic”; with Rattus norvegicus [13], 5.15 mm; in data set [14], “Non-toxic”; in the data set on Rattus norvegicus [15], 3.37 mm; in the data set with Rattus norvegicus [16], 4.18 mm; with Drosophila [18], 24%. Besides, the results for the Activity entry in [19] and in [20] were “Non-toxic” and 0.018, respectively. Moreover, the result in the data set on Gastric mucosa [3], in the data set with Drosophila [4], in the data set with Drosophila [10], in the data set with Drosophila [17], in the data set with Gastric mucosa [22] and in the data set on Drosophila [23] was Active. In addition, the GI50 with A549 is 0.731 µM. Moreover, the LC50 at 360 h in data set [11] worked out at 100 µM. The same molecule had a half-life in data set [12] of 2.11 h. The inhibition entry in the data set on Rattus norvegicus [21] is “Dose-dependent-effect”.
Turning to `O=[N+]([O-])c1ccc(-c2nnc(CN3CCN(C(c4ccccc4)c4ccc(Cl)cc4)CC3)o2)cc1` (centres undefined), the Activity entry is reported as “Non-toxic” in [1]; 3.44 mm in the data set on Rattus norvegicus [5]; 2.3 mm in the data set on Rattus norvegicus [6]; 0.031 in data set [7]; 5.74 mm with Rattus norvegicus [8]; “Non-toxic” in data set [9]. In addition, the Activity with Rattus norvegicus [13] is given as 5.32 mm; in data set [14] it was “Non-toxic”; with Rattus norvegicus [15] it was 3.89 mm; in the data set on Rattus norvegicus [16], 4.57 mm; in data set [19], “Non-toxic”; in data set [20], 0.093. In addition, the outcome in the data set with Gastric mucosa [3] and with Gastric mucosa [22] was Active. Moreover, the inhibition entry with Rattus norvegicus [21] is “Dose-dependent-effect”.
